Key:
Autotaxin [1] = molecular target: T1, Autotaxin (Homo sapiens, UniProt Q13822); assay: Inhibition of C-terminal FLAG tagged human recombinant ATX expressed in insect sf9 cells using FS-3 as substrate measured every 2 mins for 60 mins by FRET assay
Procedure, shortened: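 Dose response over 0.03 to 30 μM compound, 10 nM human FLAG-fusion ATX, 1 μM FS-3 in pH 8.0 Tris/BSA assay buffer. Fluorescence at 485/520 nm every 2 min for 60 min at 37 °C, normalized to no-ATX and no-compound controls. IC50 by non-linear regression. Triplicate.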

Autotaxin [2] = molecular target: T1, Autotaxin; assay: Inhibition of C-terminal FLAG tagged human recombinant ATX expressed in insect sf9 cells at 10 uM using FS-3 as substrate measured every 2 mins for 60 mins by FRET assay
Procedure, shortened: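 10 μM compound with 10 nM human FLAG-fusion ATX in pH 8.0 Tris buffer (30 μM BSA, 1 mM CaCl2, 1 mM MgCl2, 5 mM KCl, 140 mM NaCl) and 1 μM FS-3. Fluorescence at ex 485/em 520 nm read every 2 min for 60 min at 37 °C. Normalized to no-ATX (0%) and ATX without compound (100%). Triplicate.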

Autotaxin [3] = molecular target: T1, Autotaxin; assay: Inhibition of C-terminal FLAG tagged human recombinant ATX expressed in insect sf9 cells at 10 uM using pNP-TMP as substrate measured every 2 mins for 60 mins by absorbance

| IC50 (Autotaxin [1]) [µM] | inhibition (Autotaxin [2]) [%] | inhibition (Autotaxin [3]) [%] | SMILES |
| --- | --- | --- | --- |
| 6.6 | 63 | – | O=C(COc1cccc(F)c1)N1CCN(c2ccc([N+](=O)[O-])cc2)CC1 |
| 4.6 | 61.9 | 14.3 | O=C(COc1cccc(C(F)(F)F)c1)N1CCN(c2cccc([N+](=O)[O-])c2)CC1 |
| 5.4 | 62.6 | 23.8 | O=C(COc1ccc(Cl)cc1)N1CCN(c2cccc([N+](=O)[O-])c2)CC1 |
| 5.8 | 62.4 | 17.1 | O=C(COc1cccc(Cl)c1)N1CCN(c2cccc([N+](=O)[O-])c2)CC1 |
| – | 47.1 | 18.7 | O=C(COc1ccccc1Cl)N1CCN(c2ccccc2[N+](=O)[O-])CC1 |
| – | 12.1 | 1.7 | O=C(O)c1ccccc1N1CCN(C(=O)COc2ccccc2Cl)CC1 |
| – | 42.7 | 24.9 | O=C(COc1cccc(Cl)c1)N1CCN(c2ccccc2[N+](=O)[O-])CC1 |
| – | 41.9 | 4.9 | O=C(COc1ccccc1Cl)N1CCN(c2cccc([N+](=O)[O-])c2)CC1 |
| – | 39.5 | 18.2 | O=C(COc1cccc(F)c1)N1CCN(c2ccccc2[N+](=O)[O-])CC1 |
| – | 42 | 11.5 | O=C(O)c1cccc(N2CCN(C(=O)COc3ccccc3Cl)CC2)c1 |
| – | 48.1 | 8.9 | O=C(COc1ccc(F)cc1)N1CCN(c2cccc([N+](=O)[O-])c2)CC1 |
| – | 25.6 | -1.8 | O=C(COc1ccccc1F)N1CCN(c2ccccc2[N+](=O)[O-])CC1 |
| – | 10.8 | 10.9 | O=C(O)c1cccc(N2CCN(C(=O)COc3ccccc3F)CC2)c1 |

More lines, now with the values behind:

| SMILES | IC50 (Autotaxin [1]) [µM] | inhibition (Autotaxin [2]) [%] | inhibition (Autotaxin [3]) [%] |
| --- | --- | --- | --- |
| O=C(COc1cccc(C(F)(F)F)c1)N1CCN(c2ccc([N+](=O)[O-])cc2)CC1 | 4.9 | 63.3 | 4.1 |
| O=C(O)c1ccc(N2CCN(C(=O)COc3ccc(Cl)cc3)CC2)cc1 | 4.1 | 50.8 | 19.6 |
| CC(=O)OC1(C(=O)COC(=O)c2ccco2)CC2CCC3C4C=CC(=O)CC4(C)CCC3C2(C)C1 (centres undefined) | 5.7 | 59.6 to 59.7 | – |
| O=C(O)c1ccccc1N1CCN(C(=O)COc2cccc(C(F)(F)F)c2)CC1 | – | 41.3 | -3.5 |
| O=C(O)c1ccc(N2CCN(C(=O)COc3ccc(Cl)cc3Cl)CC2)cc1 | – | 23.9 | 9.7 |
| O=C(O)c1ccccc1N1CCN(C(=O)COc2cccc(Cl)c2)CC1 | – | 24.4 | -3.3 |
| COc1ccc2c(c1)C(NCc1cc(OC)c(OC)cc1N)CCO2 (centres undefined) | 6.6 | 48 | 7.5 |
| O=C(O)c1ccccc1N1CCN(C(=O)COc2cccc(F)c2)CC1 | – | -5.5 | -4.8 |
| O=C(COc1ccc(F)cc1)N1CCN(c2ccc([N+](=O)[O-])cc2)CC1 | 6.4 | 65.4 | – |
| O=C(COc1ccc(Cl)cc1)N1CCN(c2ccccc2[N+](=O)[O-])CC1 | 8.2 | 59.1 | 38 |
| O=C(O)c1ccc(N2CCN(C(=O)COc3ccc(C(F)(F)F)cc3)CC2)cc1 | – | 46 | 7.9 |
| O=C(O)c1ccccc1N1CCN(C(=O)COc2ccccc2C(F)(F)F)CC1 | – | 17.3 | 4.6 |
| O=C(O)c1ccc(N2CCN(C(=O)COc3cc(Cl)cc(Cl)c3)CC2)cc1 | – | 46.7 | 27.8 |
| O=C(O)c1ccccc1N1CCN(C(=O)COc2ccccc2F)CC1 | – | -7.6 | -5.7 |
| O=C(O)c1ccccc1N1CCN(C(=O)COc2ccc(F)cc2)CC1 | – | 11.5 | -7.2 |
| O=C(O)c1ccc(N2CCN(C(=O)COc3ccc(F)cc3)CC2)cc1 | – | 0.9 | -6.5 |
| O=C(COc1ccc(F)cc1)N1CCN(c2ccccc2[N+](=O)[O-])CC1 | – | 42.4 | 19.9 |
| O=C(O)c1ccccc1N1CCN(C(=O)COc2ccc(Cl)cc2Cl)CC1 | – | 27.6 | -7.9 |

Source: ChEMBL document CHEMBL4431364, “Discovery and synthetic optimization of a novel scaffold for hydrophobic tunnel-targeted autotaxin inhibition” (Bioorg Med Chem, 2016)
